Rows were chosen to be rich in hits. Some 2.5% of all compounds tested hit in one or more screens of this group.
SENP8 block-1: inhibitors of human SENP8 protease; purified SENP8, Z-RLRGG-aminoluciferin cleavage, luminescence; inhibition, % at 10 µM; 330,000 compounds, 1.2% hits; AID 2540; in the data active = inhibition above about 50%
Target sequence (Q96LD8 whole entry, looked up): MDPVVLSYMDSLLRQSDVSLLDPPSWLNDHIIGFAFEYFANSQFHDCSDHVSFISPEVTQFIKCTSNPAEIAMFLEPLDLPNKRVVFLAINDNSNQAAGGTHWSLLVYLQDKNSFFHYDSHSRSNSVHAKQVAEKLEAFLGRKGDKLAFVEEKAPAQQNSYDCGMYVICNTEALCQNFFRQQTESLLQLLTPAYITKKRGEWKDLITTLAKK
SENP6 block: inhibitors of human SENP6 protease; Q9GZR1; inhibition, % at 10 µM; Recombinant SENP6 catalytic domain, aminoluciferin luminescence; 330,000 compounds, 1.8% hits;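 active = inhibition above about 50% at the single tested dose, limit read from the data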
SENP7 block: inhibitors of human SENP7 protease | recombinant SENP7, Z-RLRGG-aminoluciferin luminescence, 40 min | inhibition, % at 5 µM | 330,000 compounds, 1.5% hits | AID 434973;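 active = inhibition above about 50% at the single test dose, limit read from the data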
SENP8 block-2: SENP8 (human) protease inhibition | 360,000 compounds, 0.64% hits | recombinant SENP8, Nedd8 substrate fluorescence | inhibition, % at 20 µM; in the data active = inhibition mostly above about 40%, no sharp cut-off; inactive = mostly below about 27%
SENP1 FRET inh: SENP1 (human) catalytic domain inhibition | Q9P0U3 | recombinant SENP1 catalytic domain, CyPet-SUMO1-YPet FRET cleavage | inhibition, % at 10 µM | 360,000 compounds, 0.21% hits;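 active = inhibition at least 30% at 10 µM, raw YFP signal under a set limit, fluorescence ratio 0.5 to 1.5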
Target sequence (Q9P0U3 419-644 limits assumed): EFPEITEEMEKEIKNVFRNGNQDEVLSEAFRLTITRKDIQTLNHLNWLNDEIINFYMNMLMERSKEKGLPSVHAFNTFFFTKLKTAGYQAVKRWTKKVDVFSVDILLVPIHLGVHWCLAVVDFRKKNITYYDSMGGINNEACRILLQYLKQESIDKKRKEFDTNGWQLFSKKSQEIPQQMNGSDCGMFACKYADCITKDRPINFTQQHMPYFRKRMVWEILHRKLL
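Controls: no-enzyme wells low, DMSO-plus-enzyme wells high control. Test system: human recombinant His6-tagged SENP1 catalytic domain enzyme. Reagent: SFCypet-SUMO1-SFYpet FRET protein substrate, 25 nM final. Doses: one dose per compound, 10 µM, 0.5% DMSO. Detection: FRET, CFP and YFP emission. Timing: 50 min reaction at room temperature.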
SENP1 conf: SENP1 (human) inhibition, single concentration confirmation; 520 compounds, 34% hits; AID 651678; shares compounds with SENP1 FRET inh; recombinant SENP1, CyPet-SUMO1-YPet FRET cleavage; inhibition, % at 10 µM; in the data active = inhibition mostly above about 35%, no sharp cut-off; inactive = mostly below about 32%
SENP1 kinetic: SENP1 (human) inhibition, kinetic confirmation; shares compounds with SENP1 FRET inh; recombinant SENP1, CyPet-SUMO1-YPet FRET kinetic cleavage; inhibition, % at 10 µM; 520 compounds, 26% hits; AID 651690; in the data active = inhibition mostly above about 32%, no sharp cut-off; inactive = mostly below about 29%
Numbers stand for hits; . = inactive; / = no result shown; ! = a repeat was not active.

SMILES | SENP8 block-1 | SENP6 block | SENP7 block | SENP8 block-2 | SENP1 FRET inh | SENP1 conf | SENP1 kinetic
COc1ccc(-c2nc3ncccn3c2Nc2ccc3c(c2)OCCO3)cc1 | . | . | . | . | 32.2 | . | .
O=C(N/N=C/c1c[nH]c2ccccc12)c1ccccc1 | . | . | . | . | . | / | /
CCOc1cc(/C=C2\N=C3CCCCCN3C2=O)ccc1O | . | . | . | . | 38.8 | 56.0 | 50.5
Cc1ccc(NC(=S)N(CCN2CCOCC2)Cc2cc3cc4c(cc3[nH]c2=O)OCO4)cc1 | . | . | . | . | . | / | /
C[C@H]1CN([C@@H](C)CO)C(=O)CCCn2cc(nn2)CO[C@@H]1CN(C)C(=O)Nc1ccc(-c2cccs2)cc1 | / | / | / | . | . | / | /
COc1ccc2[nH]c(=O)c(CN(C(=O)c3ccco3)C3CCCCC3)cc2c1 | . | . | . | . | . | / | /
CN(C)c1ccc(C(=S)N2CCCC2)cc1Br | . | . | . | . | . | / | /
CCOC(=O)/C(C#N)=C(C)/C=C1\Sc2ccccc2N1CC | . | . | . | . | . | / | /
O=C1Nc2ccccc2S/C1=C/c1cccs1 | . | . | . | . | . | / | /
CC(=O)c1ccccc1Oc1nc(CN2CCOCC2)nc2scc(-c3cccs3)c12 | . | . | . | . | 44.1 | 52.4 | 33.0
COc1cc2cc(C)c(SCC(=O)N3CCOCC3)nc2cc1OC | . | . | . | . | 32.5 | . | .
Oc1ccc(Cl)cc1C1=Nc2ccccc2N=C(c2ccco2)C1 | . | . | . | . | 67 | 64 | 52
CC(C)(C)N=Cc1c(O)ccc2oc3c(c12)CCCC3 | . | . | . | . | 31 | . | .
CCN(CC)c1ccc(N=C2C=CC(=O)C=C2NC(C)=O)cc1 | / | / | / | . | 66.3 | . | .
Cc1ccc(-c2nc3ncccn3c2Nc2ccc3c(c2)OCCO3)o1 | . | . | . | . | 53.1 | . | .
COc1cccc(NC(=O)CN(C)CC(=O)Nc2ccc(C)c(S(=O)(=O)N3CCOCC3)c2)c1 | / | / | / | . | . | / | /
Cc1ccc(NC(=O)CSCC(=O)Nc2cc(S(=O)(=O)N3CCOCC3)ccc2OC(C)C)cc1 | / | / | / | . | . | / | /
CCN1CNC(=S)N(C(C)c2ccccc2)C1 (centres undefined) | . | . | . | . | . | / | /
COc1cc(OC)cc(-c2c(C#Cc3ccsc3)c3cc(-c4cccc5[nH]cc(C=O)c45)ccc3n2C)c1 | . | . | . | . | . | / | /
Nc1sc2c(c1C(=O)NC1CC1)CCCC2 | . | . | . | . | . | / | /
CC1(C)CC(=O)C2=C(C1)Nc1ccccc1S2 | . | . | . | . | 46 | 29 | .
C[C@@H]1CN([C@@H](C)CO)C(=O)c2cc(Br)cnc2O[C@@H]1CN(C)C(=O)CN(C)C | / | / | / | . | . | / | /
COc1cc(/C=C/c2onc(C)c2[N+](=O)[O-])cc(OC)c1OC | . | . | . | . | 48.6 | . | .
CC(C)CCN(C(=O)C1=COCCO1)c1c(N)n(Cc2ccccc2)c(=O)[nH]c1=O | . | . | . | . | 33.7 | . | .
CCN(CC)C(=O)Cn1cc(C(=O)C(=O)N2CC=C(c3ccccc3)CC2)c2ccccc21 | . | . | . | . | 65 | 63 | 65
SMILES | SENP8 block-1 | SENP6 block | SENP7 block | SENP8 block-2 | SENP1 FRET inh | SENP1 conf | SENP1 kinetic
COC(=O)CCC(=O)OC1(C)C(=O)C=C2C=C(C3CC3)N(CCCCO)C=C2C1=O (centres undefined) | . | . | . | . | . | / | /
COc1ccc(-n2c(C)cc(SC)c(C(C)=O)c2=S)cc1 | . | . | . | . | . | / | /
CCOc1cc(/C=C2\SC(=S)N(NS(=O)(=O)c3ccccc3)C2=O)ccc1O | . | . | . | . | 81.6 | 124.1 | 70.1
Nc1ccc2oc(=O)c(-c3ccccc3)cc2c1 | . | . | . | . | 67.9 | . | .
CC1=CC(=O)C=C/C1=C(/c1ccc(O)cc1C)c1ccccc1S(=O)(=O)O | . | . | . | . | 35.9 | . | .
Cc1ccc(-c2nc3ncccn3c2NC2CCCCC2)o1 | . | . | . | . | 63.1 | 54.0 | .
O=C(Nc1nccs1)c1cc2cc(Cl)ccc2oc1=O | . | . | . | . | 44.6 | 96.5 | 82.6
